Assay outcomes from PubChem BioAssay.
CHOP inh: inhibitors of CHOP induction in ER stress response; AID 2732; 220,000 compounds, 3.8% hits; inhibition, % at 10 µM; CHO-K1 CHOP-promoter luciferase, tunicamycin-induced, 15-18 h;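 active = compounds that reduced the stress-induced luciferase reporter signal by more than about 70% of percent inhibition, limit read from the data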;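 note: 0% = tunicamycin plus vehicle and 100% = wells without tunicamycin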
NS3 helicase inh: blocks Hepatitis C virus NS3 helicase unwinding; NS3 helicase DNA unwinding, Cy5 molecular beacon fluorescence; inhibition, % at 10.9 µM; 290,000 compounds, 0.56% hits; AID 1800;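 active = inhibition above the mean of all tested compounds plus 3 SD, set per campaign, cut at about 35% in these data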;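 note: 0% = DMSO wells and 100% = thioflavine S control wells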
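test system = hepatitis C virus NS3 helicase domain fragment enzyme | reagent = annealed dual-labelled DNA beacon duplex, ATP-started | times = 1 h at 25 °C | detection = Cy5 fluorescence, 0 and 60 min reads | read-out basis = percent inhibition from t60/t0 fluorescence ratio | control set = DMSO and thioflavine S | replication = one well per compound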
p97 ATPase inh: human p97 ATPase inhibition; P55072; recombinant p97 ATPase, Kinase-Glo ATP luminescence, 3 h; inhibition, % at 8 µM; 220,000 compounds, 0.42% hits; in the data active = inhibition above about 15%;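 note: 0% = DMSO vehicle and 100% = wells lacking enzyme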
Target sequence (P55072 whole entry, looked up): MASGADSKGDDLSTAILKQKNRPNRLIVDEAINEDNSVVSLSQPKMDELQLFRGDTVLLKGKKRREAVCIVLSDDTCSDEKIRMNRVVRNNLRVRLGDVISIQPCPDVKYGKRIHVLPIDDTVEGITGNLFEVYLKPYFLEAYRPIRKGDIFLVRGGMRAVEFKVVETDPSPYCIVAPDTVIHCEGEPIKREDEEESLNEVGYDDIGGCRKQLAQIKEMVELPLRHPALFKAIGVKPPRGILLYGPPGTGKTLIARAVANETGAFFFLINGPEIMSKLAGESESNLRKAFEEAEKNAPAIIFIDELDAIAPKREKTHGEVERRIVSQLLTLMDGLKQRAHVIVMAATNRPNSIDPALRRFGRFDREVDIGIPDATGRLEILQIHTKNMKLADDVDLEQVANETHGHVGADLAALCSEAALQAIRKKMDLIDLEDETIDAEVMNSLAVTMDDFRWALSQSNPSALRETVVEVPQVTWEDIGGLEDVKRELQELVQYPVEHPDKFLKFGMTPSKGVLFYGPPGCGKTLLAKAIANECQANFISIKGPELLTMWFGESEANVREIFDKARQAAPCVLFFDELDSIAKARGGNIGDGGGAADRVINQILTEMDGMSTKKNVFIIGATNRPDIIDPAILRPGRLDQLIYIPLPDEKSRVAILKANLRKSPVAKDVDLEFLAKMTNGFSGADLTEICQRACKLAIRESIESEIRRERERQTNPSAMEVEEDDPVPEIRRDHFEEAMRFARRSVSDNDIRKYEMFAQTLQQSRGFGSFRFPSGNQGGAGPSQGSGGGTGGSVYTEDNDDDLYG
PfM18AAP inh-1: PfM18AAP enzyme inhibition. recombinant PfM18AAP, H-Glu-NHMec fluorogenic cleavage. inhibition, % at 7.35 µM. 290,000 compounds, 1.2% hits. AID 1822;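 active = inhibition above the campaign mean inhibition over all tested compounds plus 3 SD, cut at about 28% in these data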;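 note: 0% = plate median of test compound wells and 100% = 2 mM ZnCl2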
UPR XBP1 act: adaptive UPR (XBP1) activation; CHO-XBP1 luciferase reporter, IRE1-XBP1 UPR activation, luminescence; percent of tunicamycin response, DMSO as zero; activation, % at 20 µM; 330,000 compounds, 0.33% hits;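 active = versus positive control, 20 µM dose yields 30% or more activation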;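 note: 100% = tunicamycin at 10 µg/mL and 0% = DMSO only wells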
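Material: CHO-XBP1 cells stably carrying IRE1-XBP1-driven luciferase reporter | Medium: F12 with 10% serum | Compound dosing: 20 µM single concentration, DMSO 1% | Incubation: Overnight seeding at 37 °C, 6 h compound treatment at 37 °C | Detection: Steady-Glo luminescence read | Read-out basis: % activation of reporter signal versus tunicamycin and DMSO controls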
UPR CHOP act: activators of apoptotic arm of unfolded protein response (CHOP); CHO-CHOP luciferase reporter, UPR activation, luminescence; percent of tunicamycin response over DMSO baseline; activation, % at 10 µM; 330,000 compounds, 0.34% hits;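 active = at 10 µM dose, activation of 40% or more, normalized to positive control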;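 note: 100% = tunicamycin at 10 µg/mL and 0% = DMSO alone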
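Test system: CHO CHOP reporter cells. Input: 500 CHO-CHOP cells per well. Medium: F12 with 10% FBS. Technique: luciferase luminescence. Measure: percent activation relative to tunicamycin control. Dosing: 10 µM compound, 0.5% DMSO. Timing: 16-18 h cell attachment, then 6 h compound exposure, 37 °C.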
p97 confirm: confirmation of human p97 ATPase inhibitors | shares compounds with p97 ATPase inh | recombinant p97 ATPase, Kinase-Glo ATP luminescence | inhibition, % at 8 µM | 760 compounds, 44% hits | AID 1517;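 active = percent inhibition of p97 ATPase above a set limit, the primary screen's mean plus 3 SD, cut at about 15% in these data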;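 note: 0% = DMSO wells and 100% = wells lacking p97 protein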
NS3 helicase cf: HCV NS3 helicase inhibition, confirmation assay. NS3 helicase DNA unwinding, Cy5 molecular beacon fluorescence. inhibition, % at 10.9 µM. 1,600 compounds, 31% hits. shares compounds with NS3 helicase inh;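 active = inhibition above the mean of all tested compounds plus 3 SD, cutoff set per campaign, cut at about 36% in these data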
DNA FID counter: counter-screen for HCV NS3 helicase inhibitors: DNA intercalator displacement | shares compounds with NS3 helicase inh | DNA fluorescent intercalator displacement, fluorescence | inhibition, % at 7.9 µM | 1,600 compounds, 4% hits | AID 1945; in the data active = inhibition above about 37%;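 note: 0% = vehicle and 100% = reference compound; higher means more displacement of ethidium bromide from the DNA hairpin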
DNA FID DR: counter-screen for HCV NS3 helicase inhibitors: DNA intercalator displacement dose response; 120 tested, under 10 active; fluorescent intercalator displacement from DNA, fluorescence; IC50, µM; shares compounds with NS3 helicase inh; call rule not given here
PfM18AAP inh-2: confirmation of Plasmodium falciparum M18 aspartyl aminopeptidase inhibitors; shares compounds with PfM18AAP inh-1; recombinant PfM18AAP, H-Glu-NHMec fluorogenic cleavage; inhibition, % at 7.35 µM; 2,400 compounds, 28% hits; AID 2170;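 active = mean inhibition over replicate wells above the hit cutoff set for the earlier primary screen, cut at about 29% in these data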;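 note: 0% = median of test compound wells and 100% = 2 mM ZnCl2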
CTSL1 confirm: Cathepsin L (human) inhibition, confirmation. shares compounds with PfM18AAP inh-1. purified cathepsin L1, Z-Leu-Arg-MCA fluorescence. inhibition, % at 5.96 µM. 2,400 tested, under 10 active. AID 2178;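 active = average inhibition across replicates above the hit cutoff set in the earlier primary screen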;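 note: 0% = median of test compound wells and 100% = Z-Phe-Ala-diazomethylketone 1 µM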
CHOP confirm: confirmation of CHOP induction inhibitors. shares compounds with CHOP inh. CHO-CHOP promoter luciferase reporter, tunicamycin-induced, luminescence. inhibition, % at 10 µM. 2,100 compounds, 45% hits;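 active = mean of three repeat readings of reporter signal inhibition above a set limit, cut at about 70% in these data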;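 note: 0% = tunicamycin plus vehicle and 100% = wells lacking tunicamycin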
UPR XBP1 confirm: confirmation of adaptive unfolded protein response (XBP1) activators; shares compounds with UPR XBP1 act; CHO-XBP1 IRE1-XBP1 luciferase reporter, luminescence; activation, % at 20 µM; 1,000 compounds, 63% hits; AID 485299;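 active = reporter signal at least 30% of the positive control's activation in two or more of four replicate wells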;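 note: plate controls were DMSO negative control for no effect and tunicamycin 10 µg/mL positive control for full effect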
Starred values were filed as active, the others as inactive. An excerpt weighted towards active compounds, which were near 4.5% of everything screened.

For O=C(CCCN1C(=O)/C(=C/c2ccccc2Cl)SC1=S)NNC(=O)c1cccnc1 the results were CHOP inh 53.2, NS3 helicase inh 13.4, p97 ATPase inh -5.7, PfM18AAP inh-1 12.2, UPR XBP1 act -5.5 and UPR CHOP act -2.2.
`CCOC(=O)c1cccc(NC(=O)C2CCCN(c3nnc(N4CCCC4=O)s3)C2)c1` (configuration not stated) gave NS3 helicase inh -1.8, PfM18AAP inh-1 8.4, UPR XBP1 act -0.7 and UPR CHOP act 0.7.
For O=C(O)C(Cc1ccccc1)N1C(=O)c2c(Cl)c(Cl)c(Cl)c(Cl)c2C1=O (configuration not stated) the results were UPR XBP1 act -1.7 and UPR CHOP act 1.2.
`NNc1nc2c(-c3cccc(C(F)(F)F)c3)nnn2c2ccccc12` gave NS3 helicase inh 43.1*, PfM18AAP inh-1 34.6*, UPR XBP1 act 1.4, UPR CHOP act 2.7, NS3 helicase cf -0.4, DNA FID counter 16.8, PfM18AAP inh-2 -106.2 and CTSL1 confirm -5.8.
For COc1cc2ncc(S(=O)(=O)c3ccccc3)c(N3CCCC(C)C3)c2cc1OC (configuration not stated) the results were NS3 helicase inh -34.8, PfM18AAP inh-1 6.6, UPR XBP1 act -0.7 and UPR CHOP act 3.9.
`Cc1ccc(-c2csc(N/N=C/c3ccco3)n2)c(C)c1` gave CHOP inh 27.1, NS3 helicase inh 39.7*, p97 ATPase inh -4.2, PfM18AAP inh-1 32.6*, UPR XBP1 act 2.8, UPR CHOP act 2.7, NS3 helicase cf -9.6, DNA FID counter 10.1, PfM18AAP inh-2 -60.1 and CTSL1 confirm 2.5.
Screening CN(Cc1ccccc1)C(=O)COC(=O)c1cc(=O)c2ccccc2o1 returned UPR XBP1 act -2.1 and UPR CHOP act -2.0.
For O=C1NC(=Nc2ccc(O)cc2)S/C1=C\C=C\c1ccco1 the results were CHOP inh -8.9, NS3 helicase inh 17.1, p97 ATPase inh 35.9*, PfM18AAP inh-1 21.9, UPR XBP1 act 30.9*, UPR CHOP act 3.9, p97 confirm 31.3* and UPR XBP1 confirm 3.5.
Screening Cc1cccc(OCCC(=O)Nc2ccc(F)c(Cl)c2)c1 returned CHOP inh 67.8, NS3 helicase inh -15.0, p97 ATPase inh -2.8, PfM18AAP inh-1 -14.0, UPR XBP1 act -3.6 and UPR CHOP act 0.6.
CCOC(=O)CC(=O)CSc1ncnc2c1nnn2-c1ccccc1 was read as NS3 helicase inh 10.9, PfM18AAP inh-1 5.6, UPR XBP1 act -0.2 and UPR CHOP act -3.2.
Screening N#C/C(=C\c1ccc([N+](=O)[O-])o1)c1nc2ccccc2[nH]1 returned CHOP inh 106.5*, NS3 helicase inh 9.9, p97 ATPase inh 20.9*, PfM18AAP inh-1 5.0, UPR XBP1 act -6.4, UPR CHOP act -8.4, p97 confirm 36.1* and CHOP confirm 127.1*.
CCOC(=O)C1CCN(C(=O)COc2ccc3c(C)cc(=O)oc3c2)CC1 was read as UPR XBP1 act -4.2 and UPR CHOP act 0.4.
Screening O=[N+]([O-])c1ccccc1NC(=S)N/N=C/c1ccc(O)c(O)c1 returned CHOP inh 21.8, NS3 helicase inh 12.6, p97 ATPase inh 19.2*, PfM18AAP inh-1 59.4*, UPR XBP1 act 36.6*, UPR CHOP act 21.4, p97 confirm 22.0*, PfM18AAP inh-2 39.5*, CTSL1 confirm 0.6 and UPR XBP1 confirm 22.9.
Screening COc1ccc(CC(=O)Nc2sc3c(c2C(N)=O)CCCC3)cc1 returned NS3 helicase inh -13.7, PfM18AAP inh-1 0.3, UPR XBP1 act 3.9 and UPR CHOP act 2.0.
CCOc1ccc(Nc2cc(Nc3ccccc3OCC)nc(C=C(C#N)C#N)n2)cc1 was read as CHOP inh -25.2, NS3 helicase inh 4.1, p97 ATPase inh -8.0, PfM18AAP inh-1 -5.8, UPR XBP1 act -4.3 and UPR CHOP act -0.6.
`COc1ccc(/C=N/NC(=O)c2cc(O)c(O)c(O)c2)cc1Cn1cc([N+](=O)[O-])cn1` gave CHOP inh -3.0, NS3 helicase inh 7.3, p97 ATPase inh 17.3*, PfM18AAP inh-1 48.5*, p97 confirm 31.0*, PfM18AAP inh-2 17.1 and CTSL1 confirm -0.8.
Screening CC(Sc1nc2scc(-c3ccccc3)c2c(=O)[nH]1)C(=O)NC(N)=O (configuration not stated) returned CHOP inh 1.6, NS3 helicase inh -4.1, p97 ATPase inh 14.9*, PfM18AAP inh-1 3.3, UPR XBP1 act -1.9, UPR CHOP act 0.6 and p97 confirm 24.2*.
CCN(CC(=O)Nc1c(F)cccc1F)C(=O)C1CCN(S(=O)(=O)c2ccc(C)c(C)c2)CC1 was read as UPR XBP1 act -4.5 and UPR CHOP act -0.5.
`CC(C)c1ccc2[nH]c(O)c(N=NC(=S)NCCc3ccccc3)c2c1` gave CHOP inh 34.5, NS3 helicase inh -1.1, p97 ATPase inh 3.8, PfM18AAP inh-1 1.0, UPR XBP1 act -1.5 and UPR CHOP act -1.6.
For CC(C)c1ccc(N(CCc2ccccn2)C(=O)C(C)(C)C)cc1 the results were UPR XBP1 act -1.6 and UPR CHOP act 1.2.
For O=C(N/N=C/c1coc2ccccc2c1=O)c1cc(O)cc(O)c1 the results were CHOP inh 4.7, NS3 helicase inh 9.2, p97 ATPase inh 30.4*, PfM18AAP inh-1 38.6*, UPR XBP1 act -4.2, UPR CHOP act -1.2, p97 confirm 32.9*, PfM18AAP inh-2 2.8 and CTSL1 confirm 2.6.
